# From PubChem BioAssay
# An excerpt weighted towards active compounds, which were near 5.8% of everything screened.
# IDH1 mut inh: inhibitors of human IDH1 R132H. 70,000 compounds, 0.18% hits. O75874. IDH1 R132H reductase, diaphorase/resazurin fluorescence, 60 min. AID 624101. inhibition, % at 10 µM; in the data active = inhibition above about 34%; inconclusive = no clear call, values can overlap the other calls; inactive = below about 11%
# T cruzi growth-1: inhibitors of T. cruzi proliferation; T. cruzi beta-gal in NIH3T3, GalScreen luminescence, 90 h; inhibition, % at 8.34 µM; 77,000 compounds, 5.9% hits; AID 624255;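 active = mean inhibition above about 93%, with at least 55% of replicates each passing it, limit read from the data, passing the limit was not always enough; inconclusive = only one of those two conditions holds; inactive = neither condition holds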
# KDM4C inh: KDM4C (human) demethylase inhibition. GST-KDM4C 2-372, H3K9me3 peptide, LANCE TR-FRET. 96,000 compounds, 0.15% hits. Q9H3R0. inhibition, % at 12.5 µM;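 active = mean replicate inhibition above about 25%, with at least 55% of replicates also reaching it, limit read from the data, passing the limit was not always enough; inconclusive = only one of those two conditions met; inactive = neither condition met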
# Target sequence (Q9H3R0 2-372 limits assumed): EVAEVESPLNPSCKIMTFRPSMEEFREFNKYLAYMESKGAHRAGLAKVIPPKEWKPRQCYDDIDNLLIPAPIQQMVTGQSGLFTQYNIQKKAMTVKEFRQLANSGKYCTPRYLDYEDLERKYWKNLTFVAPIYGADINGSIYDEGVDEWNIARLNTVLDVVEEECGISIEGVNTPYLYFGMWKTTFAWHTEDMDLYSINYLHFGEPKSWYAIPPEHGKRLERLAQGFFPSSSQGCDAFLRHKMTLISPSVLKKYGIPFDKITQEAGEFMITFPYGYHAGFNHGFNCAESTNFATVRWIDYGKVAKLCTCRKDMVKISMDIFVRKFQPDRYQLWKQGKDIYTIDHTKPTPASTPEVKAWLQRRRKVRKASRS
#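 Assay system: GST-GASC-1 enzyme fragment 2-372 | Amount: 10 nM enzyme | Medium: HEPES buffer, pH 7.5, plus ascorbate | Reagent: H3K9me3 peptide substrate, Fe(II), 2-oxoglutarate | Doses: Single-point compound screen | Incubation: 30 min demethylation and 1 h detection at room temperature | Measured by: LANCE TR-FRET, excitation 340 nm, emissions 618 and 671 nm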
# Pf Dd2 growth: blocks growth of Plasmodium falciparum Dd2 parasites | AID 1159554 | P. falciparum Dd2 growth, SYBR Green, 72 h; stronger effect = lower value | 94,000 compounds, 2.3% hits | activity change, % at 10 µM; in the data active = activity change below about -80%; inconclusive = no clear call, values can overlap the other calls
# T cruzi growth-2: inhibitors of T. cruzi proliferation; shares compounds with T cruzi growth-1; T. cruzi beta-gal in NIH3T3, GalScreen luminescence, 90 h; inhibition, % at 8.35 µM; 5,600 compounds, 72% hits; AID 651739;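 active = mean replicate inhibition above about 95% and at least 55% of replicates individually reaching it, limit read from the data; inconclusive = only one of the two criteria is met; inactive = neither criterion is met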
# T cruzi growth-3: blocks T. cruzi growth in NIH3T3 host cells; shares compounds with T cruzi growth-1; T. cruzi beta-gal in NIH3T3, GalScreen luminescence, 90 h; 5,600 compounds, 21% hits; inhibition, % at 2.09 µM; AID 651740;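 active = mean inhibition above about 95%, with at least 55% of replicates also reaching it, limit read from the data; inconclusive = meets just one of the two conditions; inactive = meets neither condition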
# 3T3 cytotox: cytotoxicity in mouse NIH/3T3 fibroblasts; shares compounds with T cruzi growth-1; NIH/3T3 viability, CellTiter-Glo ATP luminescence, 90 h; cytotoxicity (signal decrease), % at 8.35 µM; 5,600 compounds, 14% hits;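 active = mean signal decrease across replicates above about 35% based on untreated-well scatter, with enough replicates individually passing, limit read from the data; inconclusive = no rule stated though some were filed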
# NIH3T3 tox 2: kills mouse NIH/3T3 fibroblasts; NIH/3T3 viability, CellTiter-Glo ATP luminescence, 90 h; AID 651744; 5,600 compounds, 56% hits; inhibition, % at 24.9 µM; shares compounds with T cruzi growth-1;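 active = mean loss of cell viability signal at or above a set limit, and enough replicates individually reaching it; inconclusive = meets only the mean limit or only the replicate share; inactive = meets neither condition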
# Numbers stand for hits; i = inactive; ? = inconclusive; nt = no result given.
SMILES,IDH1 mut inh,T cruzi growth-1,KDM4C inh,Pf Dd2 growth,T cruzi growth-2,T cruzi growth-3,3T3 cytotox,NIH3T3 tox 2
C[C@H]1CN([C@@H](C)CO)C(=O)c2cc(NC(=O)Cn3cnnn3)ccc2O[C@H]1CN(C)C(=O)Nc1ccc2c(c1)OCO2,i,i,i,i,nt,nt,nt,nt
O=C(C[C@H]1CC[C@H]2[C@@H](COC[C@H](O)CN2Cc2ccccc2)O1)N[C@@H]1CCN(Cc2ccccc2)C1,nt,98,i,i,99,i,i,i
C[C@@H]1CN([C@H](C)CO)C(=O)c2cc(NC(=O)Cc3ccccc3)ccc2O[C@@H]1CN(C)Cc1ccc(Cl)c(Cl)c1,i,109,i,i,109,i,i,93
COc1ccc(NC(=O)Nc2ccc3c(c2)[C@@H]2C[C@@H](CC(=O)N4CCOCC4)O[C@H](CO)[C@@H]2O3)cc1,i,i,i,i,nt,nt,nt,nt
Cn1cnc(S(=O)(=O)N2CCCCN3[C@H](CO)[C@H](c4ccc(-c5ccc(F)cc5)cc4)[C@H]3C2)c1,nt,?,i,i,?,i,i,41
N#C[C@@H]1[C@H](c2ccc(C3=CCCC3)cc2)[C@H](CO)N1S(=O)(=O)c1cccc(F)c1,nt,i,i,i,nt,nt,nt,nt
C[C@@H]1CN([C@H](C)CO)S(=O)(=O)c2ccc(-c3ccncc3)cc2O[C@H]1CN(C)C(=O)Nc1ccc(F)cc1,i,101,i,i,i,i,i,75
C[C@H]1CN([C@@H](C)CO)C(=O)c2cc(C#Cc3ccccn3)cnc2O[C@@H]1CN(C)Cc1cncnc1,i,111,i,i,108,i,i,i
O=C(C[C@@H]1CC[C@@H]2[C@H](COC[C@@H](O)CN2Cc2ccc(Oc3ccccc3)cc2)O1)Nc1nccs1,nt,108,i,i,102,i,i,i
COc1ccc(-c2ccc3c(c2)[C@@H]2[C@@H](CCN2C(=O)c2ccncc2)[C@H](CO)N3C)cc1,nt,?,i,i,108,i,i,i
C[C@H](O)C#Cc1ccc2c(c1)O[C@@H](CN(C)Cc1ccc(-c3ccccc3)cc1)[C@@H](C)CN([C@@H](C)CO)S2(=O)=O,i,i,i,i,nt,nt,nt,nt
C/C=C/c1ccc([C@@H]2[C@@H](CO)N(c3nc(-c4ccccc4)cs3)[C@H]2C#N)cc1,nt,nt,i,i,nt,nt,nt,nt
C[C@@H]1CN([C@@H](C)CO)S(=O)(=O)c2ccc(-c3ccc(C(=O)N(C)C)cc3)cc2O[C@@H]1CN(C)Cc1ccc2c(c1)OCO2,i,?,i,i,i,i,i,92
N#C[C@H]1N[C@@H](CO)[C@@H]1c1ccc(C#Cc2ccccc2F)cc1,nt,99,i,i,97,i,i,106
C[C@H](CO)N1C[C@H](C)[C@@H](CN(C)C(=O)CN2CCOCC2)Oc2cc(Br)ccc2S1(=O)=O,nt,nt,i,i,nt,nt,nt,nt
C[C@H]1CN([C@@H](C)CO)C(=O)c2cc(NS(=O)(=O)c3cn(C)cn3)ccc2O[C@@H]1CN(C)Cc1ccc(C(=O)Nc2ccccc2N)cc1,i,?,i,i,i,i,i,i
COc1ccc(-c2ccc([C@H]3[C@@H](CO)N4C(=O)CN(C(=O)NC(C)C)C[C@H]34)cc2)cc1,nt,nt,i,i,nt,nt,nt,nt
COc1cccc(S(=O)(=O)N2CCCCN3[C@H](CO)[C@H](c4ccc(-c5ccncc5)cc4)[C@@H]3C2)c1,nt,113,i,i,109,104,i,i
COC(=O)CCCCCCC(=O)N/N=C/c1cc(Br)cc(Br)c1O,i,nt,nt,nt,nt,nt,nt,nt
C[C@@H]1CN([C@H](C)CO)C(=O)CCCn2cc(nn2)CO[C@@H]1CN(C)C(=O)CCC(F)(F)F,i,?,i,i,i,i,i,i
O=C(Nc1ccccc1)N1CCCCN2[C@@H](CO)[C@@H](c3ccc(-c4ccccc4)cc3)[C@@H]2C1,nt,i,i,i,nt,nt,nt,nt
